A short description of assay [1]: Antiinflammatory activity in mouse RAW264.7 cells assessed as inhibition of LPS-induced NO production pretreated for 30 mins followed by LPS stimulation for 24 hrs by Griess assay. It counts as functional, cell-based. An outline of the steps: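 Cells seeded at 5 × 10^4 per well, grown 24 h, pretreated 30 min, then stimulated with 500 ng/mL LPS for 24 h; 0.5% DMSO vehicle in all wells; LPS-only and unstimulated blanks included; L-NIL as positive control. Medium reacted with Griess reagent, absorbance at 540 nm; IC50 reported.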

For assay [2], the system named is RAW264.7. Description: Inhibition of NF-kappaB in mouse RAW264.7 cells assessed as reduction in LPS-induced degradation of IkappaB-alpha pretreated for 30 mins followed by LPS stimulation for 1 hr by Western blot analysis. It counts as cell-based. An outline of the steps: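 Serum-starved (12 h) cells pretreated 30 min at 2.5, 5 or 10 μM or 0.5% DMSO, then LPS 500 ng/mL for 1 h; Western blot for IκB-α and phospho-IκB-α (1:1000, 4 °C overnight), ECL, β-tubulin loading control; bands quantified from three independent experiments.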
On the technique in general: In western blotting, separated proteins are transferred to a membrane and probed.

In assay [3] the test system is Mus musculus. Description: Antiinflammatory activity in TPA-induced ear edema BALB/c mouse model assessed as reduction in inflammatory cell infilteration at 10 mg/ml applied topically pretreated for 30 mins followed by TPA exposure measured after 4 hrs by hematoxylin and eosin staining based light microscopic method. It counts as functional, tissue-based. A digest of the protocol:
(§1)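 Right ear pretreated topically (2.5, 5, 10 mg/mL) 30 min before TPA for 4 h; left ear acetone only; 1% hydrocortisone as positive control. Ears fixed in 4% paraformaldehyde, paraffin-embedded, cut at 4 μm, H&E stained; representative area examined qualitatively by light microscopy at 200×; n = 8 mice per group.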

Assay [4] concerns RAW264.7. Put plainly: Inhibition of LPS-induced NF-kappaB (unknown origin) transactivation expressed in mouse RAW264.7 cells pretreated for 30 mins followed by LPS stimulation for 6 hrs by luciferase reporter gene assay. The class given is cell-based. To be noted: Homo sapiens. A digest of the protocol: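 RAW 264.7 line stably carrying NF-κB-driven firefly luciferase, maintained with 500 μg/mL G418; seeded 5 × 10^5 per well, 24 h, pretreated 30 min at 2.5–20 μM, then 500 ng/mL LPS for 6 h; 0.5% DMSO vehicle; 20 μM PDTC positive control. Lysate luminescence read; three independent experiments, means ± SD.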
(In general: A reporter such as luciferase makes a cellular process visible.)

In assay [5] the test system is Mus musculus. Put plainly: Antiinflammatory activity in BALB/c mouse assessed as inhibition of TPA-induced ear edema at 10 mg/ml applied topically pretreated for 30 mins followed by TPA exposure measured after 4 hrs. It counts as functional. An outline of the steps:
(§2)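 Topical dosing of right ear at 2.5, 5 or 10 mg/mL, 30 min before TPA; left ear given acetone only as solvent control; 1% hydrocortisone as positive control. Mice killed 4 h after TPA, 7 mm central punches taken from both ears and weighed; edema rate (%) = [(weight right − weight left)/weight left] × 100%. n = 8 mice per group.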

Assay [6] deals with Transcription factor p65 (Mus musculus) (UniProt Q04207). Description: Inhibition of LPS-induced NF-kappaB p65 subunit translocation into nucleus of mouse RAW264.7 cells at 10 uM pretreated for 30 mins followed by LPS stimulation for 3 hrs by DAPI staining based immunofluorescence assay. It counts as cell-based. A digest of the protocol: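 Cells at 1 × 10^5/mL plated overnight, pretreated 30 min, then LPS 500 ng/mL for 3 h; fixed in 4% formaldehyde, permeabilized with 1% Triton X-100, blocked in 5% BSA, anti-p65 (1:100) overnight at 4 °C, Alexa 594 secondary, DAPI nuclei. High-content imaging; nuclear minus cytoplasmic fluorescence; three independent experiments.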
Transcription factor p65 (Mus musculus), sequence (Q04207 whole entry): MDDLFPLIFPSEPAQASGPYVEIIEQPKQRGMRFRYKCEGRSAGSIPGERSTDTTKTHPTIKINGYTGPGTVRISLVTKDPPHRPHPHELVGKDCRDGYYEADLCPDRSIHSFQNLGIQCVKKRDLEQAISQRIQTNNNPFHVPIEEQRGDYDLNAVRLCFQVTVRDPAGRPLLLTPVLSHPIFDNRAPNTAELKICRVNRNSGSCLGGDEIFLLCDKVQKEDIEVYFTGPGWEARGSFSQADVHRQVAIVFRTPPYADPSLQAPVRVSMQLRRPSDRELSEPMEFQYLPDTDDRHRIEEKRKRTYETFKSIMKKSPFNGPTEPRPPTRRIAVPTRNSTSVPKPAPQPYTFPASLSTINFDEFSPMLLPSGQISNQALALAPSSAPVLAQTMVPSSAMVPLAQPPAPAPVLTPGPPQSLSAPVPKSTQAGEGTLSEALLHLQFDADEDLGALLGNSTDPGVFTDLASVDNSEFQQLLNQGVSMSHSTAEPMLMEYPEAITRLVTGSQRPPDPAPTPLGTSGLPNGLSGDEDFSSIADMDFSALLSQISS

Assay [7] deals with RAW264.7. Description: Inhibition of NF-kappaB in mouse RAW264.7 cells assessed as reduction in LPS-induced IL-6 level pretreated for 30 mins followed by LPS stimulation for 24 hrs by ELISA. The class given is cell-based. An outline of the steps:
(§3)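 Pretreatment at 0.3, 1, 3 or 9 μM for 30 min, then LPS 500 ng/mL for 24 h; culture supernatant assayed for TNF-α and IL-6 by ELISA kits; means ± SD of three independent experiments.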
In general terms: An ELISA detects its analyte on a solid surface through an enzyme-linked reagent.

The subject of assay [8] is RAW264.7. Description: Inhibition of NF-kappaB in mouse RAW264.7 cells assessed as reduction in LPS-induced iNOS protein expression pretreated for 30 mins followed by LPS stimulation for 12 hrs by Western blot analysis. It counts as cell-based. A digest of the protocol:
(§4)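 Cells 5 × 10^5 per well grown 24 h, serum-starved 12 h, pretreated 30 min, then LPS 500 ng/mL for 12 h. Lysates protein-normalized by BCA, 10% SDS-PAGE, PVDF, anti-iNOS or anti-COX-2 (1:1000) overnight at 4 °C, ECL detection; β-tubulin loading control.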

In assay [9] the test system is RAW264.7. Put plainly: Inhibition of NF-kappaB in mouse RAW264.7 cells assessed as reduction in LPS-induced TNF-alpha level pretreated for 30 mins followed by LPS stimulation for 24 hrs by ELISA. The class given is cell-based. An outline of the steps: as §3
The test system of assay [10] is Mus musculus. Put plainly: Antiinflammatory activity in BALB/c mouse assessed as inhibition of TPA-induced ear edema applied topically pretreated for 30 mins followed by TPA exposure measured after 4 hrs. The class given is functional. An outline of the steps: as §2
The test system of assay [11] is Mus musculus. Description: Antiinflammatory activity in TPA-induced ear edema BALB/c mouse model assessed as reduction in epidermal hyperplasia at 10 mg/ml applied topically pretreated for 30 mins followed by TPA exposure measured after 4 hrs by hematoxylin and eosin staining based light microscopic method. It counts as functional, tissue-based. An outline of the steps: as §1

For assay [12], the system named is RAW264.7. Put plainly: Inhibition of NF-kappaB in mouse RAW264.7 cells assessed as reduction in LPS-induced COX2 expression at 1 to 9 uM pretreated for 30 mins followed by LPS stimulation for 12 hrs by Western blot analysis. It counts as cell-based. A digest of the protocol:
as §4

Assay [13] concerns Mus musculus. Put plainly: Antiinflammatory activity in TPA-induced ear edema BALB/c mouse model assessed as reduction in inflammatory cell infilteration applied topically pretreated for 30 mins followed by TPA exposure measured after 4 hrs by hematoxylin and eosin staining based light microscopic method. The class given is functional, tissue-based. An outline of the steps:
as §1

For assay [14], the system named is Mus musculus. Put plainly: Antiinflammatory activity in TPA-induced ear edema BALB/c mouse model assessed as reduction in epidermal hyperplasia applied topically pretreated for 30 mins followed by TPA exposure measured after 4 hrs by hematoxylin and eosin staining based light microscopic method. It counts as functional, tissue-based. A digest of the protocol:
as §1

Assay [15] relates to RAW264.7. Description: Inhibition of LPS-induced NF-kappaB (unknown origin) transactivation expressed in mouse RAW264.7 cells at 20 uM pretreated for 30 mins followed by LPS stimulation for 6 hrs by luciferase reporter gene assay. To be noted: Homo sapiens. The class given is cell-based. A digest of the protocol:
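RAW 264.7/NF-κB-luc cells (RAW 264.7 stably carrying an NF-κB-driven luciferase reporter), kept in DMEM with 10% FBS, penicillin/streptomycin and 500 μg/mL G418. Seeded at 5 × 10^5 per well for 24 h, then compound for 30 min before LPS 500 ng/mL for 6 h; DMSO 0.5% vehicle, PDTC 20 μM positive control. Firefly luminescence read on lysates; means ± SD of three independent experiments.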

A word on the IC50: it is the concentration at which inhibition is half-maximal. The inhibition is the relative decrease from the control value, in per cent.

The source made the active and inactive calls. The calls are words filed in the database; no cut-off is given here.

For `C=C1[C@H]2C[C@H]2[C@]2(C)[C@H](O)[C@]3(OC)OC(=O)C(C)=C3C[C@@H]12`, in [1], the concentration for half-maximal inhibition (IC50) was over 50 µM.
In the case of `C=C1[C@H]2C[C@H]2[C@]2(C)C=C3OC(=O)C(C)=C3C[C@@H]12` [CHLORANTHALACTONE A], the IC50 in assay [1] came out at 33.2 µM.
With `C=C1[C@H]2C[C@H]2[C@@]2(C)[C@H]1CC1=C(C)C(=O)O[C@@]1(O)[C@H]2O`, the half-maximal inhibitory concentration (IC50) in assay [1] was determined as 35.4 µM.
On to `C=C1[C@H]2C[C@H]2[C@]2(C)C=C3OC(=O)C(C)=C3C[C@@]12O`, for which the IC50 in [1] is over 50 µM.
`CC1=C2CC3=C(CO)[C@H]4C[C@H]4[C@]3(C)C[C@@H]2OC1=O` [CHLORAJAPOLIDE C]: the half-inhibitory concentration (IC50) in assay [1] was over 50 µM.
Take `C=C1[C@H]2C[C@H]2[C@]2(C)C=C3OC(=O)C(C)=C3[C@H](OC(C)=O)[C@@H]12`: the inhibition entry with RAW264.7 [2], in the assay with RAW264.7 [4], with RAW264.7 [7], in the assay on RAW264.7 [8], with RAW264.7 [9] and in the assay with Mus musculus [10] was “Dose-dependent effect” in each case. For the same molecule, the result with Mus musculus [3] and with Mus musculus [11] was Active. Besides, in the assay on Mus musculus [5], the inhibition at 10000 µg/mL stood at 23.5%. Also, the inhibition result (in assay [6]; with RAW264.7 [12]) was “Active” throughout. The IC50 in assay [1] amounted to 1.4 µM.
`CC(=N)NCCCC[C@H](N)C(=O)O` [L-NIL]: the concentration for half-maximal inhibition (IC50) in assay [1] turned out to be 7.5 µM.
Turning to `C[C@]12CCC(=O)C=C1CC[C@@H]1[C@@H]2[C@@H](O)C[C@@]2(C)[C@H]1CC[C@]2(O)C(=O)CO` [HYDROCORTISONE], the result in the assay with Mus musculus [13] and with Mus musculus [14] was Active. For the same molecule, the “inhibition (INH)” value in the assay with Mus musculus [10] is given as 56.33%.
Turning to `C=C1[C@H]2C[C@H]2[C@]2(C)C[C@@H]3OC(=O)C(C)=C3C[C@]12O` [SARCANDRALACTONE A], the concentration for half-maximal inhibition (IC50) in assay [1] was over 50 µM.
`C=C1[C@H]2C[C@H]2[C@]2(C)[C@H](O)[C@@]3(OC)OC(=O)C(C)=C3C[C@@H]12`: the IC50 in assay [1] was over 50 µM.
With `S=C(S)N1CCCC1`, the inhibition entry in the assay with RAW264.7 [15] was “Active”.
As to `C=C1[C@H]2C[C@H]2[C@]2(C)C[C@@H]3OC(=O)C(C)=C3C[C@@H]12`, the 50% inhibitory concentration (IC50) in assay [1] is over 50 µM.

(Values after ChEMBL document CHEMBL3868593, “Chlojaponilactone B from Chloranthus japonicus: Suppression of Inflammatory Responses via Inhibition of the NF-κB Signaling Pathway” (J Nat Prod, 2016).)
